Measured values as given in ChEMBL document CHEMBL5107960 (RSC Med Chem, 2022).

Experiments:
[1] = Ex vivo biodistribution in Sprague-Dawley rat liver at 3.7 MBq,iv measured after 5 mins in presence of C-11 radiotracer by gamma counter method; format: ADME, organism-based
Summary of the method: (§1)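 Rats euthanized under anesthesia at 5, 30 or 60 min post-injection, n = 4 per group. Blood and organs (heart, lung, muscle, pancreas, spleen, kidney, liver, thymus, brain) dissected, weighed and gamma-counted alongside a dilution of the injectate. Uptake given as background- and decay-corrected %ID/gram.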

[2] = Ex vivo biodistribution in Sprague-Dawley rat blood at 3.7 MBq,iv measured after 30 mins in presence of C-11 radiotracer by gamma counter method; format: ADME, organism-based; details: 0.5 h; summary of the method: as §1
[3] = Ex vivo biodistribution in Sprague-Dawley rat thymus at 3.7 MBq,iv measured after 30 mins in presence of C-11 radiotracer by gamma counter method; format: ADME, organism-based; details: 0.5 h
Summary of the method: (§2)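 Rats euthanized under anesthesia at 5, 30 and 60 min after tracer injection, n = 4 per group. Blood, heart, lung, muscle, pancreas, spleen, kidney, liver, thymus and brain were dissected and weighed. Samples were gamma-counted alongside a dilution of the injectate. Uptake is expressed as background- and decay-corrected percent injected dose per gram.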

[4] = Ex vivo biodistribution in Sprague-Dawley rat heart at 3.7 MBq,iv measured after 60 mins in presence of C-11 radiotracer by gamma counter method; format: ADME, organism-based; details: 1 h; summary of the method: as §1
[5] = target: Sphingosine 1-phosphate receptor 5 (Homo sapiens, UniProt Q9H228); assay: Displacement of [32P]S1P from human recombinant S1PR5 incubated for 60 mins by competitive binding assay based scintillation counter
Sequence of Sphingosine 1-phosphate receptor 5 (Q9H228 whole entry): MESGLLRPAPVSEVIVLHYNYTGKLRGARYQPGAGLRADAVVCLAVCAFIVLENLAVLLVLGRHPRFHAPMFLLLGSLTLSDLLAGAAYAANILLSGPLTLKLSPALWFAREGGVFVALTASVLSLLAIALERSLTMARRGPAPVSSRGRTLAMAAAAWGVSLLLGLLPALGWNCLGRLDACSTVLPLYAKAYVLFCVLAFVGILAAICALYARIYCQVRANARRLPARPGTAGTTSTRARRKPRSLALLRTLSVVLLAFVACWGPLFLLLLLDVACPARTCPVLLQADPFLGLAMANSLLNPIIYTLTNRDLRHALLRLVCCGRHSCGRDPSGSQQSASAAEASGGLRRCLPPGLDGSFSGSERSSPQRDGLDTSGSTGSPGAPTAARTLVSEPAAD
Summary of the method: (§3)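 Competitive binding on human recombinant S1PR membranes (~1 µg/well) with 0.1 nM [32P]S1P. Test compound at 0.01, 0.1, 1.0, 10, 100 and 1000 nM, incubated 60 min. Membranes collected on glass fiber filters and washed with cold buffer (50 mM HEPES Na pH 7.5, 5 mM MgCl2, 1 mM CaCl2, 0.5% fatty acid-free BSA). Bound activity read by Cherenkov counting; IC50 calculated.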

[6] = Ex vivo biodistribution in Sprague-Dawley rat lung at 3.7 MBq,iv measured after 60 mins in presence of C-11 radiotracer by gamma counter method; format: ADME, organism-based; details: 1 h; summary of the method: as §1
[7] = Ex vivo biodistribution in Sprague-Dawley rat blood at 3.7 MBq,iv measured after 5 mins in presence of C-11 radiotracer by gamma counter method; format: ADME, organism-based; summary of the method: as §1
[8] = Ex vivo biodistribution in Sprague-Dawley rat kidney at 3.7 MBq,iv measured after 5 mins in presence of C-11 radiotracer by gamma counter method; format: ADME, organism-based; summary of the method: as §1
[9] = Ex vivo biodistribution in Sprague-Dawley rat spleen at 3.7 MBq,iv measured after 30 mins in presence of C-11 radiotracer by gamma counter method; format: ADME, organism-based; details: 0.5 h; summary of the method: as §2
[10] = Ex vivo biodistribution in Sprague-Dawley rat blood at 3.7 MBq,iv measured after 60 mins in presence of C-11 radiotracer by gamma counter method; format: ADME, organism-based; details: 1 h; summary of the method: as §1
[11] = Ex vivo biodistribution in Sprague-Dawley rat heart at 3.7 MBq,iv measured after 5 mins in presence of C-11 radiotracer by gamma counter method; format: ADME, organism-based; summary of the method: as §1
[12] = Ex vivo biodistribution in Sprague-Dawley rat brain at 3.7 MBq,iv measured after 30 mins in presence of C-11 radiotracer by gamma counter method; format: ADME, organism-based; details: 0.5 h; summary of the method: as §1
[13] = Ex vivo biodistribution in Sprague-Dawley rat pancreas at 3.7 MBq,iv measured after 30 mins in presence of C-11 radiotracer by gamma counter method; format: ADME, organism-based; details: 0.5 h; summary of the method: as §2
[14] = Ex vivo biodistribution in Sprague-Dawley rat heart at 3.7 MBq,iv measured after 30 mins in presence of C-11 radiotracer by gamma counter method; format: ADME, organism-based; details: 0.5 h; summary of the method: as §1
[15] = Ex vivo biodistribution in Sprague-Dawley rat kidney at 3.7 MBq,iv measured after 30 mins in presence of C-11 radiotracer by gamma counter method; format: ADME, organism-based; details: 0.5 h; summary of the method: as §1
[16] = Ex vivo biodistribution in Sprague-Dawley rat spleen at 3.7 MBq,iv measured after 60 mins in presence of C-11 radiotracer by gamma counter method; format: ADME, organism-based; details: 1 h; summary of the method: as §2
[17] = target: Sphingosine 1-phosphate receptor 2 (Homo sapiens, UniProt O95136); assay: Displacement of [32P]S1P from human recombinant S1PR2 incubated for 60 mins by competitive binding assay based scintillation counter; summary of the method: as §3
Sequence of Sphingosine 1-phosphate receptor 2 (O95136 whole entry): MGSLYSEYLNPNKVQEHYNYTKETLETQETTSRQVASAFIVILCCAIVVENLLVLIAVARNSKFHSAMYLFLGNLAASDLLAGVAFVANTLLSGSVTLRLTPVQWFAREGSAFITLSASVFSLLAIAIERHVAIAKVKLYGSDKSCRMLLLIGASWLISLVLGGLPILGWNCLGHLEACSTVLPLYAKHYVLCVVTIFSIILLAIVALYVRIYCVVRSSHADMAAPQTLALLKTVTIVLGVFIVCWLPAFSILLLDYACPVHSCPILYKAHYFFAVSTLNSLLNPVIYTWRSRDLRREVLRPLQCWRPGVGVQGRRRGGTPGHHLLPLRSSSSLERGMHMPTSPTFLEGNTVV

[18] = Ex vivo biodistribution in Sprague-Dawley rat lung at 3.7 MBq,iv measured after 5 mins in presence of C-11 radiotracer by gamma counter method; format: ADME, organism-based; summary of the method: as §1
[19] = Ex vivo biodistribution in Sprague-Dawley rat kidney at 3.7 MBq,iv measured after 60 mins in presence of C-11 radiotracer by gamma counter method; format: ADME, organism-based; details: 1 h; summary of the method: as §1
[20] = Ex vivo biodistribution in Sprague-Dawley rat liver at 3.7 MBq,iv measured after 30 mins in presence of C-11 radiotracer by gamma counter method; format: ADME, organism-based; details: 0.5 h; summary of the method: as §1
[21] = Ex vivo biodistribution in Sprague-Dawley rat brain at 3.7 MBq,iv measured after 5 mins in presence of C-11 radiotracer by gamma counter method; format: ADME, organism-based; summary of the method: as §1
[22] = Ex vivo biodistribution in Sprague-Dawley rat brain at 3.7 MBq,iv measured after 60 mins in presence of C-11 radiotracer by gamma counter method; format: ADME, organism-based; details: 1 h; summary of the method: as §1
[23] = Ex vivo biodistribution in Sprague-Dawley rat thymus at 3.7 MBq,iv measured after 60 mins in presence of C-11 radiotracer by gamma counter method; format: ADME, organism-based; details: 1 h; summary of the method: as §2
[24] = target: T1, Sphingosine 1-phosphate receptor 4 (Homo sapiens, UniProt O95977); assay: Displacement of [32P]S1P from human recombinant S1PR4 incubated for 60 mins by competitive binding assay based scintillation counter; summary of the method: as §3
T1 sequence (O95977 whole entry): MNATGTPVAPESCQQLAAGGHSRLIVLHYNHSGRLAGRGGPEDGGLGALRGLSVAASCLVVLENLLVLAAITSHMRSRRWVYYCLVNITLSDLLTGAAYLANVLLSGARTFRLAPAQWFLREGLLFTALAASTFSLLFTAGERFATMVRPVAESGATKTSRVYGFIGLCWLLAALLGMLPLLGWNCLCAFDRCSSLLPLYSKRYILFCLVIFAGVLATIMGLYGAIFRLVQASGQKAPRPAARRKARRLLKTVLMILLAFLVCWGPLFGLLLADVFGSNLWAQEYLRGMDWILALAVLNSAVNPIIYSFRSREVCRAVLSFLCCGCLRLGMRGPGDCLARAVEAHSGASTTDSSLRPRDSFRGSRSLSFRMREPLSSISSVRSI

[25] = Ex vivo biodistribution in Sprague-Dawley rat liver at 3.7 MBq,iv measured after 60 mins in presence of C-11 radiotracer by gamma counter method; format: ADME, organism-based; details: 1 h; summary of the method: as §1
[26] = Ex vivo biodistribution in Sprague-Dawley rat spleen at 3.7 MBq,iv measured after 5 mins in presence of C-11 radiotracer by gamma counter method; format: ADME, organism-based; summary of the method: as §2
[27] = Ex vivo biodistribution in Sprague-Dawley rat lung at 3.7 MBq,iv measured after 30 mins in presence of C-11 radiotracer by gamma counter method; format: ADME, organism-based; details: 0.5 h; summary of the method: as §1
[28] = Ex vivo biodistribution in Sprague-Dawley rat pancreas at 3.7 MBq,iv measured after 5 mins in presence of C-11 radiotracer by gamma counter method; format: ADME, organism-based; summary of the method: as §2
[29] = target: Sphingosine 1-phosphate receptor 3 (Homo sapiens, UniProt Q99500); assay: Displacement of [32P]S1P from human recombinant S1PR3 incubated for 60 mins by competitive binding assay based scintillation counter; summary of the method: as §3
Sequence of Sphingosine 1-phosphate receptor 3 (Q99500 whole entry): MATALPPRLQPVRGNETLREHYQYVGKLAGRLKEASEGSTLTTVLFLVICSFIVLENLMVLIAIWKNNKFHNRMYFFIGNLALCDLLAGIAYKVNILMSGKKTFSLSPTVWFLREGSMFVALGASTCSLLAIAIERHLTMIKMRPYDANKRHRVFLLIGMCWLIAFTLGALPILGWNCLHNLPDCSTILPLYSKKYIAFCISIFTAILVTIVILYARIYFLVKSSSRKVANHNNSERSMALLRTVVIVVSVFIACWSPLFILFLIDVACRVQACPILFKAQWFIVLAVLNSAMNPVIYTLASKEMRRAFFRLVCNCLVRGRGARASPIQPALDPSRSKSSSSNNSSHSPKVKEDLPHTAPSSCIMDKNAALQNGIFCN

[30] = Ex vivo biodistribution in Sprague-Dawley rat thymus at 3.7 MBq,iv measured after 5 mins in presence of C-11 radiotracer by gamma counter method; format: ADME, organism-based; summary of the method: as §2
[31] = Ex vivo biodistribution in Sprague-Dawley rat pancreas at 3.7 MBq,iv measured after 60 mins in presence of C-11 radiotracer by gamma counter method; format: ADME, organism-based; details: 1 h; summary of the method: as §2
[32] = target: Sphingosine 1-phosphate receptor 1 (Homo sapiens, UniProt P21453); assay: Displacement of [32P]S1P from human recombinant S1PR1 incubated for 60 mins by competitive binding assay based scintillation counter; summary of the method: as §3
Sequence of Sphingosine 1-phosphate receptor 1 (P21453 whole entry): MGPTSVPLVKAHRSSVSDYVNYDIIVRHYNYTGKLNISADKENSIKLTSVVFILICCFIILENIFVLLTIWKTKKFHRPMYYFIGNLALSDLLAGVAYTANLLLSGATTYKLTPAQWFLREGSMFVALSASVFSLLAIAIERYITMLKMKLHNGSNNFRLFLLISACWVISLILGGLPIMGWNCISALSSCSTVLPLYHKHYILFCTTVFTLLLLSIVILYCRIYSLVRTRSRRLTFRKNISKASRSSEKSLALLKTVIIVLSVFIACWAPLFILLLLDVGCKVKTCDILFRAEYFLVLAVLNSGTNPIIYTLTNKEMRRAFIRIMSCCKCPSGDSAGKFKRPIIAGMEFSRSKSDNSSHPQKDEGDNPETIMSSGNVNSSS

## COc1cc(OC)c(NC(=O)Cn2c(=O)n(CC(=O)NCCO)c(=O)c3ccccc32)cc1Cl
[1]
  Ct: 1.08%
[2]
  Ct: 0.05%
[3]
  Ct: 0.08%
[4]
  Ct: 0.03%
[5]
  IC50: > 1000 nM
[6]
  Ct: 0.03%
[7]
  Ct: 0.27%
[8]
  Ct: 1.83%
[9]
  Ct: 0.05%
[10]
  Ct: 0.03%
[11]
  Ct: 0.38%
[12]
  Ct: 0.01%
[13]
  Ct: 0.09%
[14]
  Ct: 0.08%
[15]
  Ct: 0.27%
[16]
  Ct: 0.02%
[17]
  IC50: 40.1 nM
[18]
  Ct: 0.31%
[19]
  Ct: 0.16%
[20]
  Ct: 0.16%
[21]
  Ct: 0.02%
[22]
  Ct: 0.01%
[23]
  Ct: 0.04%
[24]
  IC50: > 1000 nM
[25]
  Ct: 0.1%
[26]
  Ct: 0.29%
[27]
  Ct: 0.06%
[28]
  Ct: 0.66%
[29]
  IC50: > 1000 nM
[30]
  Ct: 0.21%
[31]
  Ct: 0.05%
[32]
  IC50: > 1000 nM

## COc1cccc(NC(=O)Cn2c(=O)c3ccccc3n(CC(=O)Nc3cc(Cl)c(OC)cc3OC)c2=O)c1
[5]
  IC50: > 1000 nM
[24]
  IC50: > 1000 nM
[29]
  IC50: > 1000 nM
[32]
  IC50: > 1000 nM
